The list is not random: actives were taken first. Their share in the collection is about 3.5%.
RGS4 block: inhibitors of human RGS4; HEK293 M3R/RGS4 inducible, Fluo-4 calcium flux; active compounds read high; triggered by carbachol at its EC20; P49798; 310,000 compounds, 0.45% hits; B-score at 10 µM; AID 463165;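 active means B-score, a plate-corrected calcium signal, over three deviations above library mean, with baseline fluorescence within five deviations of library mean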;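 further: RGS4 expression induced by doxycycline in cells with stable M3 receptor; B-score is computed from the integrated fluorescence ratio over baseline after carbachol; higher B-score means a larger calcium signal and so more RGS4 inhibition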
Target sequence (P49798 whole entry, looked up): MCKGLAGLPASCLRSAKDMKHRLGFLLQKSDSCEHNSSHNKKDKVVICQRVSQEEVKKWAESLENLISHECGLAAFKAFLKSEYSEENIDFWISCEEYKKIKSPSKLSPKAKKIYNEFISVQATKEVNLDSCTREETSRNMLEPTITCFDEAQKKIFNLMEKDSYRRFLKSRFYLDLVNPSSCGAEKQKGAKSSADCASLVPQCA
MrgX1 PAM: human MrgX1 positive allosteric modulation, primary screen; B-score at 10 µM; Q96LB2; MrgX1-HEK293, Fluo-4 calcium flux, FDSS; active compounds read high; 310,000 compounds, 0.63% hits;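 active means plate-corrected calcium response at least 3 library SD above typical, normal starting fluorescence, not activating the receptor alone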;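 further: compound read alongside a low EC10 to EC30 dose of BAM8-22 agonist; peak minus trough fluorescence over baseline measured at the second addition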
Target sequence (Q96LB2 whole entry, looked up): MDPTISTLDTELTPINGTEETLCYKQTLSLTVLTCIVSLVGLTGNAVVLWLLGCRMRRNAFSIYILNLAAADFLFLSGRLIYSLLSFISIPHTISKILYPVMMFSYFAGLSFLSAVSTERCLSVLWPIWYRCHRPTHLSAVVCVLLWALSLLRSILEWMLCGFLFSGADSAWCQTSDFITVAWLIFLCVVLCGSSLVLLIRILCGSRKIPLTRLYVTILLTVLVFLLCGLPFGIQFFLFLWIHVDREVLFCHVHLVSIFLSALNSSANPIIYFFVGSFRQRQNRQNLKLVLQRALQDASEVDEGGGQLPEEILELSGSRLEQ
MrgX1 antag: human MrgX1 receptor antagonism, primary screen. Q96LB2. MRGX1-HEK293 calcium flux, Fluo-4, BAM8-22 antagonism; active compounds read low. B-score at 10 µM. 310,000 compounds, 1.3% hits;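 active means calcium-response B-score plate-corrected more than 3 library SD below zero, starting fluorescence within 5 deviations, no agonist response on first addition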;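 further: peak minus trough fluorescence over baseline after final BAM8-22 challenge near maximal dose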
RGS4 act: RGS4 potentiation or activation; HEK293 M3R/inducible RGS4, carbachol calcium flux Fluo4; active compounds read low; B-score at 10 µM; 310,000 compounds, 0.92% hits; AID 463111;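 active means B-score of the integrated calcium signal more than 4 SD below the library mean, with starting fluorescence not abnormally high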;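 further: negative B-score means reduced calcium response which marks RGS4 activation or potentiation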
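Assay system: HEK293 FlpIn-TREx cells, stable M3R, doxycycline-inducible RGS4 / Probe or stimulus: carbachol, ECmax concentration / Times: overnight RGS4 induction, 30 min dye load 37 °C, 20 min compound RT / Signal: kinetic calcium fluorescence imaging with Fluo4-AM dye, 2 µM / Measure: Agonist-evoked peak-minus-minimum fluorescence over baseline, integrated ratio, B score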
MrgX1 agonist: human MrgX1 receptor agonism, primary screen. MrgX1-HEK293 cells, Fluo-4 calcium fluorescence, agonist mode; active compounds read high. B-score at 10 µM. 310,000 compounds, 0.44% hits;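 active means calcium response B-score plate-corrected fluorescence ratio at least 3 library SD, with starting fluorescence B-score inside 5 SD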
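Material – MrgX1-expressing HEK293 cells · Input – 15,000 cells seeded per well · Dosing – compound as first of three additions · Times – overnight seeding, then 1 h dark dye loading · Measured by – kinetic Fluo-4 NW fluorescence of intracellular calcium · Read-out – B-scored fluorescence response ratio · Benchmarks – positive and negative control wells on each plate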
MrgX1 antag conf: human MrgX1 receptor antagonism, re-confirmation screen. 2,300 compounds, 19% hits. shares compounds with MrgX1 antag. MrgX1-HEK293, BAM8-22 calcium flux, Fluo-4; active compounds read low. remaining BAM8-22 calcium response % of control (active compounds read low), % at 10 µM;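 active means remaining agonist calcium response no higher than 100% minus 3 SD of agonist-only control wells, with starting fluorescence near control levels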;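 further: agonist BAM8-22 given at a near maximal EC90 to ECmax level; peak minus minimum fluorescence divided by baseline after agonist addition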
HEK293 Ca flux: activity in parental HEK293 cells lacking MrgX1; AID 624111; 4,000 compounds, 2% hits; fluorescence ratio F(max-min)/F0 at 10 µM; Fluo-4 calcium fluorescence, FDSS; shares compounds with MrgX1 antag;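 active means duplicate-averaged calcium fluorescence ratio at least three times the standard deviation of buffer wells, a nonspecific response in parental cells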
HEK293 Ca counter: activity in parental HEK293 cells without MrgX1; shares compounds with MrgX1 antag; parental HEK293 calcium flux, Fluo-4 fluorescence ratio; active compounds read high; fluorescence ratio F(max-min)/F0 at 10 µM; 4,000 compounds, 0.4% hits;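 active means calcium fluorescence ratio, averaged over duplicates, at least 3 SD of the buffer-well ratio, meaning a nonspecific response in receptor-free cells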;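 further: untransfected parental HEK293 lacking MrgX1 used as counterscreen for MrgX1 allosteric activators; fluorescence change taken during the second addition on a kinetic imager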
HEK293 Ca cntr2: MrgX1 activator counter-screen hit in parental HEK293 cells. shares compounds with MrgX1 antag. Fluo-4 calcium fluorescence (FDSS); active compounds read high. fluorescence ratio F(max-min)/F0 at 10 µM. 4,000 compounds, 8.7% hits;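 active means calcium fluorescence ratio at least three times the spread of buffer wells, meaning a non-specific response in parental cells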
Each line names hits and unclear results; the compound was inactive in the other large screens (follow-up assays come after a bar, where shown); ! = not confirmed by another sample.

CC(N)C12CC3CC(CC(C3)C1)C2 (stereo not drawn)	MrgX1 antag -5! | MrgX1 antag conf inactive | HEK293 Ca flux inactive | HEK293 Ca counter inactive | HEK293 Ca cntr2 inactive
COc1ccc(-n2c(O)c(/C=C3\C=Nc4ccccc43)c(=O)[nH]c2=O)cc1	none (no result: MrgX1 PAM, MrgX1 antag, MrgX1 agonist)
NS(=O)(=O)c1ccc(Sc2ccc3c(c2)CCC3)nc1	none
COC(=O)CN1C(=O)C2(C(C#N)=C(N)Oc3n[nH]c(-c4cccs4)c32)c2ccccc21 (stereo not drawn)	none
CCOc1ccc2c(c1)/C(=C(\C(Cl)=C(Cl)Cl)[N+](=O)[O-])N2	none
NC(=S)Nc1ccc(Cl)cc1Cl	MrgX1 antag -6.5 | MrgX1 antag conf inactive | HEK293 Ca flux inactive | HEK293 Ca counter inactive | HEK293 Ca cntr2 inactive
CC(C(=O)N=c1sc2ccccc2n1C)N1C(=O)C2CC=CCC2C1=O (stereo not drawn)	MrgX1 antag -4.7 | MrgX1 antag conf inactive | HEK293 Ca flux inactive | HEK293 Ca counter inactive | HEK293 Ca cntr2 inactive
CC1(C)CC(=O)C(C(C2=C(O)CC(C)(C)CC2=O)c2cccc(O)c2)C(=O)C1 (stereo not drawn)	none (no result: RGS4 block, RGS4 act)
Cc1ccc(C(C(=O)NCc2ccccc2)N(Cc2cccs2)C(=O)c2ccc3c(c2)OCCO3)cc1 (stereo not drawn)	none
C=CCOc1c(Cl)cc(C(=S)N2CCCC2)cc1OCC	MrgX1 antag -6.9 | MrgX1 antag conf inactive | HEK293 Ca flux inactive | HEK293 Ca counter inactive | HEK293 Ca cntr2 inactive
COc1ccc(CC(=O)NC(C)c2ccc(S(N)(=O)=O)cc2)cc1S(=O)(=O)N1CCOCC1 (stereo not drawn)	MrgX1 antag -9.3 | MrgX1 antag conf inactive | HEK293 Ca flux inactive | HEK293 Ca counter inactive | HEK293 Ca cntr2 inactive
COCCNc1ccc(S(=O)(=O)N2CCCC2)cn1	MrgX1 antag -5 | MrgX1 antag conf inactive | HEK293 Ca flux inactive | HEK293 Ca counter inactive | HEK293 Ca cntr2 inactive
CC1=C(C(=O)Nc2ccccc2)C(c2ccco2)C(C#N)=C(SCc2ccccc2)N1 (stereo not drawn)	none
O=C(NCC1CCCO1)c1cncc(Br)c1 (stereo not drawn)	none
O=C(CC12CC3CC(CC(C3)C1)C2)NC(=S)N1CCCCC1	none
CSc1cccc(-c2nnc(NC(=O)c3cccc(N4C(=O)CCC4=O)c3)o2)c1	MrgX1 antag -4.52 | MrgX1 antag conf inactive | HEK293 Ca flux inactive | HEK293 Ca counter inactive | HEK293 Ca cntr2 inactive
O=C(CCNc1ccc(Cc2ccncc2)cc1)c1cccc([N+](=O)[O-])c1	none
CN(C)c1nc(SCc2ccccc2)nc(N2CCOCC2)n1	MrgX1 antag -6.4 | MrgX1 antag conf inactive | HEK293 Ca flux inactive | HEK293 Ca counter inactive | HEK293 Ca cntr2 inactive
COc1ccc(C(=O)NC2CC2)cc1OC1CCN(Cc2ccccc2F)CC1	none
O=C(N/N=C/c1ccncc1)c1nn(Cc2ccccc2)c(=O)c2ccccc12	none
Oc1c(Br)cc(Br)cc1C=NCc1ccc(F)cc1	MrgX1 antag -5.2 | MrgX1 antag conf inactive | HEK293 Ca flux inactive | HEK293 Ca counter inactive | HEK293 Ca cntr2 inactive
CCOC(=O)c1sc(NC(=S)NC(=O)c2cccc(Cl)c2)c(C(=O)OCC)c1C	MrgX1 antag -4.87 | MrgX1 antag conf inactive | HEK293 Ca flux inactive | HEK293 Ca counter inactive | HEK293 Ca cntr2 inactive
Cn1c(=O)c(=O)n(C)c2cc(S(=O)(=O)Nc3ccc4c(c3)OCCO4)ccc21	MrgX1 antag -5.9 | MrgX1 antag conf inactive | HEK293 Ca flux inactive | HEK293 Ca counter inactive | HEK293 Ca cntr2 inactive
CCN1C(=O)[C@H]2[C@@H](c3ccc(C)cc3)N3C(=O)N(c4cccc(Cl)c4)C(=O)[C@@]3(Cc3ccccc3)[C@H]2C1=O	MrgX1 antag -5.2 | MrgX1 antag conf inactive | HEK293 Ca flux inactive | HEK293 Ca counter inactive | HEK293 Ca cntr2 inactive
Cc1c(C(=O)OCCOc2ccccc2)[nH]c2c1C(=O)CCC2	MrgX1 antag -5.2 | MrgX1 antag conf 67% | HEK293 Ca flux inactive | HEK293 Ca counter inactive | HEK293 Ca cntr2 inactive
Brc1ccc(Nc2nc(-c3cccnc3)cs2)cc1	none
CCN1CCN(CCNC(=O)c2ccc(/C=C3\Sc4ccccc4N(Cc4ccccc4F)C3=O)cc2)CC1	MrgX1 antag -13, RGS4 act -7 | MrgX1 antag conf inactive | HEK293 Ca flux inactive | HEK293 Ca counter inactive | HEK293 Ca cntr2 inactive
COC(=O)c1cc2ccsc2n1Cc1nc(-c2ccc(Cl)cc2)oc1C	none
O=C(O)c1nn(CC(=O)N2CCC(Cc3ccccc3)CC2)c(=O)c2ccccc12	none
COc1ccc(OC)c(-c2csc(NC(=O)CN3C(=O)C4CCCCC4C3=O)n2)c1 (stereo not drawn)	none
O=C(CNS(=O)(=O)c1cccc2nsnc12)NCc1ccc(Cl)cc1	MrgX1 antag -7.3 | MrgX1 antag conf 61% | HEK293 Ca flux inactive | HEK293 Ca counter inactive | HEK293 Ca cntr2 inactive
Cc1ccc(-n2ncc3c(N4CCC(C(N)=O)CC4)ncnc32)c(C)c1	MrgX1 antag -10 | MrgX1 antag conf inactive | HEK293 Ca flux inactive | HEK293 Ca counter inactive | HEK293 Ca cntr2 inactive
CCN(CC)CCNc1nc2c(c(=O)n(C)c(=O)n2C)n1C/C=C(/C)Cl	MrgX1 antag -4.6 | MrgX1 antag conf inactive | HEK293 Ca flux inactive | HEK293 Ca counter inactive | HEK293 Ca cntr2 inactive
CCC(Sc1ncccc1C(=O)O)C(=O)N1CCOCC1 (stereo not drawn)	MrgX1 antag -6.8 | MrgX1 antag conf 80% | HEK293 Ca flux inactive | HEK293 Ca counter inactive | HEK293 Ca cntr2 inactive
C=CCOC(=O)C1=C(C)N(C)C(=O)NC1c1cc2c(cc1Br)OCO2 (stereo not drawn)	MrgX1 antag -4.65 | MrgX1 antag conf 85.4% | HEK293 Ca flux inactive | HEK293 Ca counter inactive | HEK293 Ca cntr2 inactive
Cc1c(O)ccc2c(CC(=O)N[C@@H](Cc3ccccc3)C(=O)O)cc(=O)oc12	MrgX1 antag -4.9 | MrgX1 antag conf 84% | HEK293 Ca flux inactive | HEK293 Ca counter inactive | HEK293 Ca cntr2 inactive
NC(=O)CC(NC(=O)c1cccc(Br)c1)c1ccc(NC2CCN(Cc3ccccc3)CC2)c([N+](=O)[O-])c1 (stereo not drawn)	none
O=C(COc1ccccc1)Nc1cccc(-c2nc3cc4ccccc4cc3[nH]2)c1	MrgX1 antag -5.08 | MrgX1 antag conf 77.8% | HEK293 Ca flux inactive | HEK293 Ca counter inactive | HEK293 Ca cntr2 inactive
O=C(NCCOc1ccccc1)c1ccccc1Cl	none

Screening results: PubChem, Johns Hopkins Ion Channel Center
